According to ChEMBL document CHEMBL2062426 (J Med Chem, 2012):

Key:
Neutrophil collagenase = Neutrophil collagenase (Homo sapiens, UniProt P22894); test: Inhibition of MMP8 using (7-methoxycoumarin-4-yl)acetyl-Pro-Leu-Gly-Leu-(3-(2,4-dinitrophenyl)-L-2,3-diaminopropionyl)Ala-Arg-NH2 as substrate incubated for 30 mins prior to substrate addition measured for 10 mins by fluorometry
Summary of the method: (§1)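 Activated MMP-8 or MMP-9 (2 nM) was preincubated with inhibitor (10 pM–1 mM) in 50 mM Tris-HCl pH 7.5 with 0.2 M NaCl, 5 mM CaCl2, 20 μM ZnSO4 and 0.05% Brij 35 at 37 °C for 30 min. Fluorogenic substrate (10 μL of 50 μM into 90 μL) was then added. Rates from the first 10 min were plotted against inhibitor concentration, and values are the mean of three experiments.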

[1] = target: Matrix metalloproteinase-9 (Homo sapiens, UniProt P14780); test: Inhibition of MMP9 using (7-methoxycoumarin-4-yl)acetyl-Pro-Leu-Gly-Leu-(3-(2,4-dinitrophenyl)-L-2,3-diaminopropionyl)Ala-Arg-NH2 as substrate incubated for 30 mins prior to substrate addition measured for 10 mins by fluorometry; summary of the method: as §1
Matrix metalloproteinase-9, sequence (P14780 whole entry): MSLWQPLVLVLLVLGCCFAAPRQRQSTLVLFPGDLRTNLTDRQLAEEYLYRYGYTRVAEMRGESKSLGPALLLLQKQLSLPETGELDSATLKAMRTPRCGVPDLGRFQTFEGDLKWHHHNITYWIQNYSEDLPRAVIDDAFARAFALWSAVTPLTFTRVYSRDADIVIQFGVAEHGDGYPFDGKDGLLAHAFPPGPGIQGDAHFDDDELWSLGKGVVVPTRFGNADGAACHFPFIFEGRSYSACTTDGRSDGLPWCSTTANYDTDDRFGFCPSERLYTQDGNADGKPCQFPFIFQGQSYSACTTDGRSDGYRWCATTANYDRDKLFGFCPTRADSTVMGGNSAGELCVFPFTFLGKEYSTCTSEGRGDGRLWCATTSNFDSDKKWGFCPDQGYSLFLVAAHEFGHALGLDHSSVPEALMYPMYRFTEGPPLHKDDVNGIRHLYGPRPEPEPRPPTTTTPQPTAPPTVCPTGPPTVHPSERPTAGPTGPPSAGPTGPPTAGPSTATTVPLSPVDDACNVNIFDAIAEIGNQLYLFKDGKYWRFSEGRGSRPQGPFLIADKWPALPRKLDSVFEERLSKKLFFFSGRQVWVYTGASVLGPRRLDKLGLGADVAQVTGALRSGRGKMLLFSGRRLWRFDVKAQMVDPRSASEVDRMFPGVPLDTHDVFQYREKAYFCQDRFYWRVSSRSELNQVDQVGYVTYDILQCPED

Collagenase 3 = Collagenase 3 (Homo sapiens, UniProt P45452); test: Inhibition of MMP13 using (7-methoxycoumarin-4-yl)acetyl-Pro-Leu-Gly-Leu-(3-(2,4-dinitrophenyl)-L-2,3-diaminopropionyl)Ala-Arg-NH2 as substrate incubated for 30 mins prior to substrate addition measured for 10 mins by fluorometry
[2] = target: 72 kDa type IV collagenase (Homo sapiens, UniProt P08253); test: Inhibition of MMP2 using (7-methoxycoumarin-4-yl)acetyl-Pro-Leu-Gly-Leu-(3-(2,4-dinitrophenyl)-L-2,3-diaminopropionyl)Ala-Arg-NH2 as substrate incubated for 30 mins prior to substrate addition measured for 10 mins by fluorometry
72 kDa type IV collagenase, sequence (P08253 whole entry): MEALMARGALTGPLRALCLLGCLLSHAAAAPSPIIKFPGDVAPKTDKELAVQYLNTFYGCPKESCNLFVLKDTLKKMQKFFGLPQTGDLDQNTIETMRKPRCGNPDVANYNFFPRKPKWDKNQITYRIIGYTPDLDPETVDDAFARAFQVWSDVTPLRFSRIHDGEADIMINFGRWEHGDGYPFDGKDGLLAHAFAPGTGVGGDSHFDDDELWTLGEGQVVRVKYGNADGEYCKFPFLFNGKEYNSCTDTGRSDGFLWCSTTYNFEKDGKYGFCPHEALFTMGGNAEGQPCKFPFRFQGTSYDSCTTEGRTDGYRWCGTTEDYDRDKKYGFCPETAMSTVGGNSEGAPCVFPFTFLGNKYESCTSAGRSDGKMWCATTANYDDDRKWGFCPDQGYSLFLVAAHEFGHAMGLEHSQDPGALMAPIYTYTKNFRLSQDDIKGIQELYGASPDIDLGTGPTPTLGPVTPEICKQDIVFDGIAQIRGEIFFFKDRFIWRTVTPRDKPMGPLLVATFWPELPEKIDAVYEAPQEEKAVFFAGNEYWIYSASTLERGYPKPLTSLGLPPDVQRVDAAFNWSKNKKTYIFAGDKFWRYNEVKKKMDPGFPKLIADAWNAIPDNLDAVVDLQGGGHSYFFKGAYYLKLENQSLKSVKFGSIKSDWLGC

Neutrophil collagenase, sequence (P22894 whole entry): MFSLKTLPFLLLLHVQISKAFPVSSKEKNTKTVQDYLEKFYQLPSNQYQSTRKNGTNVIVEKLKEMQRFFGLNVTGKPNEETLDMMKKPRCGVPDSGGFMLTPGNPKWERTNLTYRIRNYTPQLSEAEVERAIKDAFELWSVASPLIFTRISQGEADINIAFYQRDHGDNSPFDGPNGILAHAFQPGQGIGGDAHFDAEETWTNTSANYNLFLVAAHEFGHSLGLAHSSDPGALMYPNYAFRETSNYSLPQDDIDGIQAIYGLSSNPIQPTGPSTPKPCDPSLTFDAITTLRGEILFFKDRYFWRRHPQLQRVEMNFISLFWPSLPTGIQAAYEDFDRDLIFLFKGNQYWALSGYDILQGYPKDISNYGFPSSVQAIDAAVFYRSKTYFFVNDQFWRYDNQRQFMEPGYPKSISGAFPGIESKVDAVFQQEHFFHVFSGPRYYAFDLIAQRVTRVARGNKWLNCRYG

SMILES | IC50 (Neutrophil collagenase) | IC50 [1] | IC50 (Collagenase 3) | IC50 [2]
COc1ccc(S(=O)(=O)N(Cc2ccc(OCCOCCOCCOCCOCc3cn(CCOCCOCCOCCF)nn3)cc2)[C@@H](C(=O)NO)C(C)C)cc1 | 5 nM | 5 nM | 4 nM | 4 nM
COc1ccc(S(=O)(=O)N(Cc2ccc(OCCOCCOCCOCCOCc3cn([C@@H]4O[C@H](CO)[C@@H](O)[C@H](O)[C@H]4F)nn3)cc2)[C@@H](C(=O)NO)C(C)C)cc1 | 58 nM | 43 nM | 18 nM | 30 nM
COc1ccc(S(=O)(=O)N(Cc2ccc(OCCOCCOCCOCCn3cc(COCCOCCOCCOCCOCCF)nn3)cc2)[C@@H](C(=O)NO)C(C)C)cc1 | 3 nM | 3 nM | 1 nM | 4 nM
C#CCN([C@@H](C(=O)NO)C(C)C)S(=O)(=O)c1ccc(OC)cc1 | 14 nM | 2 nM | 10 nM | 5 nM
COc1ccc(S(=O)(=O)N(Cc2cn(CCOS(=O)(=O)c3ccc(C)cc3)nn2)[C@@H](C(=O)NO)C(C)C)cc1 | 8 nM | 7 nM | 5 nM | 107 nM

Molecules with a lower IC50 (Neutrophil collagenase), results first:

IC50 (Neutrophil collagenase) | IC50 [1] | IC50 (Collagenase 3) | IC50 [2] | SMILES
0.2 nM | 0.6 nM | 6 nM | 2 nM | COc1ccc(S(=O)(=O)N(Cc2ccc(OCCOCCOCCOCCOCc3cn(CCF)nn3)cc2)[C@@H](C(=O)NO)C(C)C)cc1
0.11 nM | 0.37 nM | 0.09 nM | 0.35 nM | C#CCOCCOCCOCCOCCOc1ccc(CN([C@@H](C(=O)NO)C(C)C)S(=O)(=O)c2ccc(OC)cc2)cc1
0.02 nM | 0.03 nM | 0.006 nM | 0.13 nM | COc1ccc(S(=O)(=O)N(Cc2cn(CCF)nn2)[C@@H](C(=O)NO)C(C)C)cc1
